{"source": "ChEMBL document CHEMBL4364254", "about": "(J Med Chem, 2019)", "key": {"[1]": {"molecular_target": "5-hydroxytryptamine receptor 1B (Homo sapiens, UniProt P28222)", "sequence (P28222 whole entry)": "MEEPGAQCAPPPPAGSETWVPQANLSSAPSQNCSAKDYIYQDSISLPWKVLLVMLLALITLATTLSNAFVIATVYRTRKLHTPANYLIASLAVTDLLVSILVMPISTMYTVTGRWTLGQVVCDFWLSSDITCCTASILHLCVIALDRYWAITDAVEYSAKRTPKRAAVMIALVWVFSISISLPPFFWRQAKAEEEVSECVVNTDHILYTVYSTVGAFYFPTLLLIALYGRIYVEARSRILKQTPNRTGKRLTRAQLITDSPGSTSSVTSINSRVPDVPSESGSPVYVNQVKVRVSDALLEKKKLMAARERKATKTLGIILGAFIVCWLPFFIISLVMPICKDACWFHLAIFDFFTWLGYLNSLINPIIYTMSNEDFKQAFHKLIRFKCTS", "experiment": "Displacement of [3H]GR125743 from recombinant human 5HT1B after 60 mins by scintillation counting analysis"}, "[2]": {"experiment": "Cmax in C57BL6 mouse plasma at 0.3 mg/kg, po measured at 2 hrs post dose by LC-MS/MS analysis", "format": "ADME, organism-based", "design": "dose 0.3 mg/kg, route oral", "in_short": "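Female C57BL6 mice, 8 weeks old, received a single oral dose of 0.3 mg/kg in 1% NMP/0.3% Tween 80 in 0.5% Na-CMC. […] Maximum observed concentrations are reported; plasma clearance and half-life come from PK analysis.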"}, "Glutamate NMDA receptor": {"molecular_target": "Glutamate NMDA receptor", "experiment": "Displacement of [3H]CGP 39653 from rat brain NMDA receptor after 60 mins by scintillation counting analysis"}, "[3]": {"experiment": "Displacement of [3H]batrachotoxinin from rat brain voltage-gated sodium ion channel site 2 after 60 mins by scintillation counting analysis"}, "Histamine H1 receptor": {"molecular_target": "Histamine H1 receptor (Homo sapiens, UniProt P35367)", "sequence (P35367 whole entry)": "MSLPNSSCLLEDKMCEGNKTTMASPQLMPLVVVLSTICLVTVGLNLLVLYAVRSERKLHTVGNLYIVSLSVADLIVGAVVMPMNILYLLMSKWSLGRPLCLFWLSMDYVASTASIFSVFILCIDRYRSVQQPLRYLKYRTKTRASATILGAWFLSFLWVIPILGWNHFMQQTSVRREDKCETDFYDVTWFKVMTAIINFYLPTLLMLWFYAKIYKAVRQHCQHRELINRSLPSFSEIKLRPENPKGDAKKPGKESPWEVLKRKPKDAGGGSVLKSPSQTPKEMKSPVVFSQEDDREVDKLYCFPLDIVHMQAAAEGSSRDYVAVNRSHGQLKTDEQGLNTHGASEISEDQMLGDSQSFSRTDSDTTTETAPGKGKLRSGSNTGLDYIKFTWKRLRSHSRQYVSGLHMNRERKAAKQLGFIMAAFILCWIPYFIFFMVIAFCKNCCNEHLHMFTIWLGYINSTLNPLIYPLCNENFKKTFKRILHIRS", "experiment": "Displacement of [3H]pyrilamine from recombinant human H1 receptor after 60 mins by scintillation counting analysis"}, "D(1A) dopamine receptor": {"molecular_target": "D(1A) dopamine receptor (Homo sapiens, UniProt P21728)", "sequence (P21728 whole entry)": "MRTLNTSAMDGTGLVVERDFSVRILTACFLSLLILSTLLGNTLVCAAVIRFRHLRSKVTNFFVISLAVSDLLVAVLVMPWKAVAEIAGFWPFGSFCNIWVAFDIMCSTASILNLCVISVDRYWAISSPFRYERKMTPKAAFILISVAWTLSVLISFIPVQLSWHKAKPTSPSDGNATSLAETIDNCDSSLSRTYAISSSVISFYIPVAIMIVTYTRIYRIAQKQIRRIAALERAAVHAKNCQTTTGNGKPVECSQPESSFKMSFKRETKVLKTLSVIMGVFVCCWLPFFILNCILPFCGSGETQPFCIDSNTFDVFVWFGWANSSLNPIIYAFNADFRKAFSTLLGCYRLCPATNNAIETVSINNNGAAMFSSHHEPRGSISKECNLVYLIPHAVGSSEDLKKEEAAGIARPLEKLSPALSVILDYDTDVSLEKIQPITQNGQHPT", "experiment": "Displacement of [3H]SCH23390 from recombinant human D1 receptor after 60 mins by scintillation counting analysis"}, "Cytochrome P450 1A2": {"molecular_target": "Cytochrome P450 1A2 (Homo sapiens, UniProt P05177)", "experiment": "Induction of CYP1A2 in human HepaRG cells at 10 uM measured after 24 hrs by qRT-PCR analysis relative to omeprazole", "format": "ADME, cell-based", "conditions": "hepatocytes", "in_short": "(§1)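 Cryopreserved HepaRG cells were plated on collagen I in Williams' E medium with GlutaMAX. On day 4 they were treated with 10 μM compound in serum-free induction medium for 24 h at 37 °C; the vehicle was 1% DMSO. Positive controls were omeprazole 50 μM (CYP1A2), phenobarbital 1 mM (CYP2B6) and rifampicin 10 μM (CYP3A4). mRNA was read by TaqMan qPCR with GAPDH as reference, using ΔΔCt, and expressed as % of the positive control.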"}, "[4]": {"experiment": "Displacement of [125I]alpha-dendrotoxin from rat brain voltage-gated potassium ion channel after 60 mins by scintillation counting analysis"}, "Cytochrome P450 3A4": {"molecular_target": "Cytochrome P450 3A4 (Homo sapiens, UniProt P08684)", "experiment": "Induction of CYP3A4 in human HepaRG cells at 10 uM measured after 24 hrs by qRT-PCR analysis relative to rifampicin", "format": "ADME, cell-based", "conditions": "hepatocytes", "in_short": "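Cryopreserved HepaRG cells were plated on collagen I in Williams' E medium with GlutaMAX. Positive controls were omeprazole 50 μM (CYP1A2), phenobarbital 1 mM (CYP2B6) and rifampicin 10 μM (CYP3A4). mRNA was read by TaqMan qPCR with GAPDH as reference, using ΔΔCt, and expressed as % of the positive control.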"}, "[5]": {"molecular_target": "Muscarinic acetylcholine receptor M3 (Homo sapiens, UniProt P20309)", "experiment": "Displacement of [3H]4-DAMP from recombinant human M3 receptor after 60 mins by scintillation counting analysis"}, "[6]": {"molecular_target": "5-hydroxytryptamine receptor 1A (Homo sapiens, UniProt P08908)", "sequence (P08908 whole entry)": "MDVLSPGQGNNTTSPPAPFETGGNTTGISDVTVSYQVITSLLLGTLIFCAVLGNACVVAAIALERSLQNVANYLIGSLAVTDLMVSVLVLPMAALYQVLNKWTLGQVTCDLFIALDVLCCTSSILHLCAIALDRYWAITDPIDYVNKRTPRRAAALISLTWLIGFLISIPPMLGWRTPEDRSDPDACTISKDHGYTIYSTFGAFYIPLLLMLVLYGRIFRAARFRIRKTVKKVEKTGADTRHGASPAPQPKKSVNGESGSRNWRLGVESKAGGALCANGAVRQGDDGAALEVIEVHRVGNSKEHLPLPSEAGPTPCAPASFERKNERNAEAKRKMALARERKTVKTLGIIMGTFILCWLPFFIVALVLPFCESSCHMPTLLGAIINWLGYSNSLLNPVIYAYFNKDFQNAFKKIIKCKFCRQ", "experiment": "Displacement of [3H]8-OH-DPAT from recombinant human 5HT1A after 60 mins by scintillation counting analysis"}, "[7]": {"molecular_target": "Neuronal acetylcholine receptor; alpha4/beta2 (Homo sapiens, UniProt P17787+P43681)", "sequence (P17787 whole entry)": "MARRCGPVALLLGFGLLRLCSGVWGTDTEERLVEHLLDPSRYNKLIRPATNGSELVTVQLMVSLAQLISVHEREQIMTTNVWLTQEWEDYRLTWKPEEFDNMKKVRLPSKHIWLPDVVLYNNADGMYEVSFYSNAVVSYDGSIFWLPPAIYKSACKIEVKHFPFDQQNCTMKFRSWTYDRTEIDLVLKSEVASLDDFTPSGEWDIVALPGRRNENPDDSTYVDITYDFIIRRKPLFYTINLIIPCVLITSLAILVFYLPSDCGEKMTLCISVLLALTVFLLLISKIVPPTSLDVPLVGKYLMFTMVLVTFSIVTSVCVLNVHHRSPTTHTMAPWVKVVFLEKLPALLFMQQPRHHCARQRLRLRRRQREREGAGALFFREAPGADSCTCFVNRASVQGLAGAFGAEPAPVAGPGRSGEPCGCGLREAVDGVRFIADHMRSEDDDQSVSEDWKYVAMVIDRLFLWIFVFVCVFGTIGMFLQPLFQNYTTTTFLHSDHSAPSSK", "sequence (P43681 whole entry)": "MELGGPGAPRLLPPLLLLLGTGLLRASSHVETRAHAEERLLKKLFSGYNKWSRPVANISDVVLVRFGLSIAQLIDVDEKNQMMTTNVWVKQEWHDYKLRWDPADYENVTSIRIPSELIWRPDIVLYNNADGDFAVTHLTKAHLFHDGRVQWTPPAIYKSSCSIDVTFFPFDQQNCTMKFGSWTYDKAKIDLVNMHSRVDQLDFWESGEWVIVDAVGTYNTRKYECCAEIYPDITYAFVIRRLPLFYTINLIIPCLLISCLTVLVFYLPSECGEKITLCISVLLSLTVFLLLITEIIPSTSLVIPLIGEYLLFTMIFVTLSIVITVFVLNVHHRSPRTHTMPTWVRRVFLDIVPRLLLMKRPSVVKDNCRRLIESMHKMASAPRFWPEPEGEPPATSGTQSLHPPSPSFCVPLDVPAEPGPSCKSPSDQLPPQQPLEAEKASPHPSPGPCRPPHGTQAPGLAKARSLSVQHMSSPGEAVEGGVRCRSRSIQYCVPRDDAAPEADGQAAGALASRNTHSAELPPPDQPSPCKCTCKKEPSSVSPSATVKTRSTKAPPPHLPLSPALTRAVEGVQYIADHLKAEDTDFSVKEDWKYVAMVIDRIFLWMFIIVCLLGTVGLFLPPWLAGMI", "experiment": "Displacement of [3H]cytisine from recombinant human alpha4beta2 nAChR after 120 mins by scintillation counting analysis", "format": "protein-complex assay"}, "Vasopressin V1a receptor": {"molecular_target": "Vasopressin V1a receptor (Homo sapiens, UniProt P37288)", "sequence (P37288 whole entry)": "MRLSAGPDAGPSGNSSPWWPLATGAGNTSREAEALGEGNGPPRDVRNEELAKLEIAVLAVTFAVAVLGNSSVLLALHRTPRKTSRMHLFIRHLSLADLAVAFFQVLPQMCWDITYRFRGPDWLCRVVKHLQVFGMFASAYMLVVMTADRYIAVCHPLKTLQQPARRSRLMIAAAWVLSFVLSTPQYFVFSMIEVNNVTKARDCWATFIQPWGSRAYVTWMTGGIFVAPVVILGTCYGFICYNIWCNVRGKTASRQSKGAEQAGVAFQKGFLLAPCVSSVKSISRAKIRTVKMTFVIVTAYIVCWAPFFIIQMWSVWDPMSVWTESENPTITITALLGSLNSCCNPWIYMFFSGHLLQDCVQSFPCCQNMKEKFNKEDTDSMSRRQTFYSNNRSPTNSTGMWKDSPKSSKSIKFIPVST", "experiment": "Displacement of [3H]AVP from recombinant human V1A receptor after 60 mins by scintillation counting analysis"}, "[8]": {"molecular_target": "Muscarinic acetylcholine receptor M2 (Homo sapiens, UniProt P08172)", "sequence (P08172 whole entry)": "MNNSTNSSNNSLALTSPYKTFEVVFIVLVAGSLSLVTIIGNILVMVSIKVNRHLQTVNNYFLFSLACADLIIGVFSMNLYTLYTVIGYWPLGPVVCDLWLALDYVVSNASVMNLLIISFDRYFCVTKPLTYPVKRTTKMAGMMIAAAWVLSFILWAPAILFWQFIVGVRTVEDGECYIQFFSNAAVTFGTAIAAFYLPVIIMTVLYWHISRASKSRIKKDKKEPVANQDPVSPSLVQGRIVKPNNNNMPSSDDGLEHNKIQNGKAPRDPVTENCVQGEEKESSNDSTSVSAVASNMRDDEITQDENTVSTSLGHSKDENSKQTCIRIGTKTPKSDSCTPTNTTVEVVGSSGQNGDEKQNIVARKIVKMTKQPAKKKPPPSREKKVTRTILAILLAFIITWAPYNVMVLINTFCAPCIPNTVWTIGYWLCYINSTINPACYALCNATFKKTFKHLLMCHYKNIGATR", "experiment": "Displacement of [3H]AF-DX 384 from recombinant human M2 receptor after 60 mins by scintillation counting analysis"}, "[9]": {"molecular_target": "Voltage-dependent L-type calcium channel subunit alpha-1C (Rattus norvegicus, UniProt P22002)", "experiment": "Displacement of [3H]nitrendipine from rat brain Cav1.2 dihydropyridine site after 90 mins by scintillation counting analysis"}, "Cytochrome P450 2B6": {"molecular_target": "Cytochrome P450 2B6 (Homo sapiens, UniProt P20813)", "experiment": "Induction of CYP2B6 in human HepaRG cells at 10 uM measured after 24 hrs by qRT-PCR analysis relative to phenobarbital", "format": "ADME, cell-based", "conditions": "hepatocytes", "in_short": "as §1"}, "[10]": {"molecular_target": "5-hydroxytryptamine receptor 3A (Homo sapiens, UniProt P46098)", "sequence (P46098 whole entry)": "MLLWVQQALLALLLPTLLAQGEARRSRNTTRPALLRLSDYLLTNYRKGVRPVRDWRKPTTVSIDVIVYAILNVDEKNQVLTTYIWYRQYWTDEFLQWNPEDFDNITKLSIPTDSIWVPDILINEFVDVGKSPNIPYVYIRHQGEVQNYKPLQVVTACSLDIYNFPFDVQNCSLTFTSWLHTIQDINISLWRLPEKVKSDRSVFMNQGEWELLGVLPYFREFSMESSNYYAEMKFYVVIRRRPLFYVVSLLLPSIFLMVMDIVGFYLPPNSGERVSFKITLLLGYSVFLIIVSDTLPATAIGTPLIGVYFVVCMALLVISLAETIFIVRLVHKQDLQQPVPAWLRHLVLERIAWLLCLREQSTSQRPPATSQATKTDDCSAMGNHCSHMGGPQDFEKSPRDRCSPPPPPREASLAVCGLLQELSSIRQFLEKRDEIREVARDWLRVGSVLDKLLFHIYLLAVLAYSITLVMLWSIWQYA", "experiment": "Displacement of [3H]BRL43694 from recombinant human 5HT3 receptor after 120 mins by scintillation counting analysis"}, "[11]": {"molecular_target": "Delta-type opioid receptor (Homo sapiens, UniProt P41143)", "sequence (P41143 whole entry)": "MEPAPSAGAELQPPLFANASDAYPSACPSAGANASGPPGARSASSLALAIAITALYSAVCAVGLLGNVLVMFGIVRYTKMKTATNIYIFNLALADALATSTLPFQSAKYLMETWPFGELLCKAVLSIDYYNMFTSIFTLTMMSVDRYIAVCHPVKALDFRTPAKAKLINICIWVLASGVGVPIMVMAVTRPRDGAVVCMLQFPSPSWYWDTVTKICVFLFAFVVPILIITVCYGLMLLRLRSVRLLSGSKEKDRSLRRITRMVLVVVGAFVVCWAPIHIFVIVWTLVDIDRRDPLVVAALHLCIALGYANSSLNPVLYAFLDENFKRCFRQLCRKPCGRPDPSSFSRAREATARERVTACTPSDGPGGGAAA", "experiment": "Displacement of [3H]DADLE from recombinant human DOR after 60 mins by scintillation counting analysis"}, "[12]": {"molecular_target": "GABA-A receptor; anion channel", "experiment": "Displacement of [3H]flunitrazepam from rat brain GABAA ion channel after 60 mins by scintillation counting analysis"}, "Histamine H2 receptor": {"molecular_target": "Histamine H2 receptor (Homo sapiens, UniProt P25021)", "sequence (P25021 whole entry)": "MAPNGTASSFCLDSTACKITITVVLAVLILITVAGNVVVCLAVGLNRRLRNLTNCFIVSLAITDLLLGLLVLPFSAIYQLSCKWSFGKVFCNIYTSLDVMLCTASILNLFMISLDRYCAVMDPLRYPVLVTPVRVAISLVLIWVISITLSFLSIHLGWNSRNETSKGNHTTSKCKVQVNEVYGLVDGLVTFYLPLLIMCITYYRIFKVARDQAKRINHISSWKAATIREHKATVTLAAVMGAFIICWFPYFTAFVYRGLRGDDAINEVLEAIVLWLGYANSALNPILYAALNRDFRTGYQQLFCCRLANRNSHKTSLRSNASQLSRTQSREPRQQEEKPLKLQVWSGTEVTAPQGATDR", "experiment": "Displacement of [125I]APT from recombinant human H2 receptor after 120 mins by scintillation counting analysis"}}}
{"smiles": "O=C(Nc1ccc(OC(F)F)nc1)NC1CCN(c2ncnc3c2nc(-c2ccccc2Cl)n3-c2ccc(Cl)cc2)CC1", "values": [{"measurement": "EC50", "setting": "[1]", "result": "> 10", "unit": "µM"}, {"measurement": "IC50", "setting": "[1]", "result": "> 10", "unit": "µM"}, {"measurement": "Cmax", "setting": "[2]", "result": 940, "unit": "ng/mL"}, {"measurement": "EC50", "setting": "Glutamate NMDA receptor", "result": "> 10", "unit": "µM"}, {"measurement": "IC50", "setting": "Glutamate NMDA receptor", "result": "> 10", "unit": "µM"}, {"measurement": "EC50", "setting": "[3]", "result": "> 10", "unit": "µM"}, {"measurement": "IC50", "setting": "[3]", "result": "> 10", "unit": "µM"}, {"measurement": "EC50", "setting": "Histamine H1 receptor", "result": "> 10", "unit": "µM"}, {"measurement": "IC50", "setting": "Histamine H1 receptor", "result": "> 10", "unit": "µM"}, {"measurement": "EC50", "setting": "D(1A) dopamine receptor", "result": "> 10", "unit": "µM"}, {"measurement": "IC50", "setting": "D(1A) dopamine receptor", "result": "> 10", "unit": "µM"}, {"measurement": "Activity", "setting": "Cytochrome P450 1A2", "result": "< 1", "unit": "%"}, {"measurement": "EC50", "setting": "[4]", "result": "> 10", "unit": "µM"}, {"measurement": "IC50", "setting": "[4]", "result": "> 10", "unit": "µM"}, {"measurement": "Activity", "setting": "Cytochrome P450 3A4", "result": "< 10", "unit": "%"}, {"measurement": "EC50", "setting": "[5]", "result": "> 10", "unit": "µM"}, {"measurement": "IC50", "setting": "[5]", "result": "> 10", "unit": "µM"}, {"measurement": "EC50", "setting": "[6]", "result": "> 10", "unit": "µM"}, {"measurement": "IC50", "setting": "[6]", "result": "> 10", "unit": "µM"}, {"measurement": "EC50", "setting": "[7]", "result": "> 10", "unit": "µM"}, {"measurement": "IC50", "setting": "[7]", "result": "> 10", "unit": "µM"}, {"measurement": "EC50", "setting": "Vasopressin V1a receptor", "result": "> 10", "unit": "µM"}, {"measurement": "IC50", "setting": "Vasopressin V1a receptor", "result": "> 10", "unit": "µM"}, {"measurement": "EC50", "setting": "[8]", "result": "> 10", "unit": "µM"}, {"measurement": "IC50", "setting": "[8]", "result": "> 10", "unit": "µM"}, {"measurement": "EC50", "setting": "[9]", "result": "> 10", "unit": "µM"}, {"measurement": "IC50", "setting": "[9]", "result": "> 10", "unit": "µM"}, {"measurement": "Activity", "setting": "Cytochrome P450 2B6", "result": "< 10", "unit": "%"}, {"measurement": "EC50", "setting": "[10]", "result": "> 10", "unit": "µM"}, {"measurement": "IC50", "setting": "[10]", "result": "> 10", "unit": "µM"}, {"measurement": "EC50", "setting": "[11]", "result": "> 10", "unit": "µM"}, {"measurement": "IC50", "setting": "[11]", "result": "> 10", "unit": "µM"}, {"measurement": "EC50", "setting": "[12]", "result": "> 10", "unit": "µM"}, {"measurement": "IC50", "setting": "[12]", "result": "> 10", "unit": "µM"}, {"measurement": "EC50", "setting": "Histamine H2 receptor", "result": "> 10", "unit": "µM"}, {"measurement": "IC50", "setting": "Histamine H2 receptor", "result": "> 10", "unit": "µM"}]}
